# Assays:
# Format in all cases: functional
# Plutella xylostella [1] = assay: Insecticidal activity against Plutella xylostella (diamondback moth) grown on compound pre-treated fresh cabbage leaves assessed as insect mortality at 200 mg/kg measured 3 days post compound treatment by leaf-dip method
# In short: (§1)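 Leaf-dip stomach-toxicity assay on laboratory-reared diamondback moth. Test solutions came from a 200 mg L^-1 stock in dimethylformamide, diluted with water containing TW-20. Control leaves were treated with water and dimethylformamide. Tests were held at 25±1 °C, percentage mortality was scored 3 days after treatment, and each treatment was run three times.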
# Culex pipiens pallens [2] = assay: Insecticidal activity against Culex pipiens pallens (mosquito) assessed as insect mortality at 25 ug/kg measured 1 day post compound treatment; conditions: 24 h
# In short: (§2)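 Fourth-instar Culex pipiens pallens larvae, 20 per test, were laboratory-reared and placed in 100 mL of test solution made by adding 1 mL of compound dilution to 99 mL of water. Tests were held at 25±1 °C, percentage mortality was scored 1 day after treatment, and each test was run three times.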
# Culex pipiens pallens [3] = assay: Insecticidal activity against Culex pipiens pallens (mosquito) assessed as insect mortality at 10 ug/kg measured 1 day post compound treatment; conditions: 24 h; in short: as §2
# Culex pipiens pallens [4] = assay: Insecticidal activity against Culex pipiens pallens (mosquito) assessed as insect mortality at 5 ug/kg measured 1 day post compound treatment; conditions: 24 h; in short: as §2
# Plutella xylostella [5] = assay: Insecticidal activity against Plutella xylostella (diamondback moth) grown on compound pre-treated fresh cabbage leaves assessed as insect mortality at 5 mg/kg measured 3 days post compound treatment by leaf-dip method; conditions: Plutella xylostella; in short: as §1
# Aphis craccivora [6] = assay: Insecticidal activity against Aphis craccivora (cowpea aphid) infested tender soybean shoots exposed to 100 mg/kg test compound solution assessed as insect mortality measured 24 hr post compound treatment
# In short: (§3)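 Soybean tender shoots carrying 60 aphids were dipped in test solutions. Solutions were made from a 200 mg L^-1 stock in dimethylformamide, diluted with water containing TW-20. Insects were laboratory-reared, tests were held at 25±1 °C, and mortality was scored.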
# Aphis craccivora [7] = assay: Insecticidal activity against Aphis craccivora (cowpea aphid) infested tender soybean shoots exposed to 200 mg/kg test compound solution assessed as insect mortality measured 24 hr post compound treatment; in short: as §3
# Plutella xylostella [8] = assay: Insecticidal activity against Plutella xylostella (diamondback moth) grown on compound pre-treated fresh cabbage leaves assessed as insect mortality at 25 mg/kg measured 3 days post compound treatment by leaf-dip method; conditions: Plutella xylostella; in short: as §1
# Aphis craccivora [9] = assay: Insecticidal activity against Aphis craccivora (cowpea aphid) infested tender soybean shoots exposed to 5 mg/kg test compound solution assessed as insect mortality measured 24 hr post compound treatment; conditions: Aphis craccivora, 24 h; in short: as §3
# Aphis craccivora [10] = assay: Insecticidal activity against Aphis craccivora (cowpea aphid) infested tender soybean shoots exposed to 50 mg/kg test compound solution assessed as insect mortality measured 24 hr post compound treatment; in short: as §3
# Culex pipiens pallens [11] = assay: Insecticidal activity against Culex pipiens pallens (mosquito) assessed as insect mortality at 100 ug/kg measured 1 day post compound treatment; conditions: Culex pipiens, 24 h; in short: as §2
# Plutella xylostella [12] = assay: Insecticidal activity against Plutella xylostella (diamondback moth) grown on compound pre-treated fresh cabbage leaves assessed as insect mortality at 100 mg/kg measured 3 days post compound treatment by leaf-dip method; in short: as §1
# Culex pipiens pallens [13] = assay: Insecticidal activity against Culex pipiens pallens (mosquito) assessed as insect mortality at 2.5 ug/kg measured 1 day post compound treatment; conditions: 24 h; in short: as §2
# Plutella xylostella [14] = assay: Insecticidal activity against Plutella xylostella (diamondback moth) grown on compound pre-treated fresh cabbage leaves assessed as insect mortality at 50 mg/kg measured 3 days post compound treatment by leaf-dip method; in short: as §1
# Aphis craccivora [15] = assay: Insecticidal activity against Aphis craccivora (cowpea aphid) infested tender soybean shoots exposed to 10 mg/kg test compound solution assessed as insect mortality measured 24 hr post compound treatment; conditions: Aphis craccivora, 24 h; in short: as §3
# Plutella xylostella [16] = assay: Insecticidal activity against Plutella xylostella (diamondback moth) grown on compound pre-treated fresh cabbage leaves assessed as insect mortality at 10 mg/kg measured 3 days post compound treatment by leaf-dip method; conditions: Plutella xylostella; in short: as §1
# Culex pipiens pallens [17] = assay: Insecticidal activity against Culex pipiens pallens (mosquito) assessed as insect mortality at 50 ug/kg measured 1 day post compound treatment; conditions: 24 h; in short: as §2
# Aphis craccivora [18] = assay: Insecticidal activity against Aphis craccivora (cowpea aphid) infested tender soybean shoots exposed to 25 mg/kg test compound solution assessed as insect mortality measured 24 hr post compound treatment; in short: as §3
# Aphis craccivora [19] = assay: Insecticidal activity against Aphis craccivora (cowpea aphid) infested tender soybean shoots exposed to 2.5 mg/kg test compound solution assessed as insect mortality measured 24 hr post compound treatment; conditions: Aphis craccivora, 24 h; in short: as §3
# Plutella xylostella [20] = assay: Insecticidal activity against Plutella xylostella (diamondback moth) grown on compound pre-treated fresh cabbage leaves assessed as insect mortality at 2.5 mg/kg measured 3 days post compound treatment by leaf-dip method; in short: as §1
SMILES,mortality at 200 mg/kg (Plutella xylostella [1]) [%],mortality at 0.025 mg/kg (Culex pipiens pallens [2]) [%],mortality at 0.01 mg/kg (Culex pipiens pallens [3]) [%],mortality at 0.005 mg/kg (Culex pipiens pallens [4]) [%],mortality at 5 mg/kg (Plutella xylostella [5]) [%],mortality at 100 mg/kg (Aphis craccivora [6]) [%],mortality at 200 mg/kg (Aphis craccivora [7]) [%],mortality at 25 mg/kg (Plutella xylostella [8]) [%],mortality at 5 mg/kg (Aphis craccivora [9]) [%],mortality at 50 mg/kg (Aphis craccivora [10]) [%],mortality at 0.1 mg/kg (Culex pipiens pallens [11]) [%],mortality at 100 mg/kg (Plutella xylostella [12]) [%],mortality at 0.0025 mg/kg (Culex pipiens pallens [13]) [%],mortality at 50 mg/kg (Plutella xylostella [14]) [%],mortality at 10 mg/kg (Aphis craccivora [15]) [%],mortality at 10 mg/kg (Plutella xylostella [16]) [%],mortality at 0.05 mg/kg (Culex pipiens pallens [17]) [%],mortality at 25 mg/kg (Aphis craccivora [18]) [%],mortality at 2.5 mg/kg (Aphis craccivora [19]) [%],mortality at 2.5 mg/kg (Plutella xylostella [20]) [%]
CCSc1c(C#N)nn(-c2c(Cl)cc(C(F)(F)F)cc2Cl)c1NC(OCCCl)C(Cl)(Cl)Cl (stereo not given),100,100,100,100,0,100,100,43,0,100,100,100,60,88,51,27,100,100,,
CCCOC(Nc1c(SCC)c(C#N)nn1-c1c(Cl)cc(C(F)(F)F)cc1Cl)C(Cl)(Cl)Cl (stereo not given),100,100,100,50,,90,95,58,,85,100,100,,89,0,17,100,53,,
CCOC(Nc1c(SCC)c(C#N)nn1-c1c(Cl)cc(C(F)(F)F)cc1Cl)C(Cl)(Cl)Cl (stereo not given),100,100,100,0,,86,90,44,,75,100,100,,96,0,18,100,35,,
CCSc1c(C#N)nn(-c2c(Cl)cc(C(F)(F)F)cc2Cl)c1NC(OC)C(Cl)(Cl)Cl (stereo not given),100,100,100,100,,90,93,34,,80,100,100,30,94,0,0,100,62,,
CSc1c(C#N)nn(-c2c(Cl)cc(C(F)(F)F)cc2Cl)c1NC(OCCCl)C(Cl)(Cl)Cl (stereo not given),100,100,100,20,87,100,100,100,69,100,100,100,,100,73,100,100,98,62,62
CCCOC(Nc1c(SC)c(C#N)nn1-c1c(Cl)cc(C(F)(F)F)cc1Cl)C(Cl)(Cl)Cl (stereo not given),100,100,100,100,,100,100,17,0,90,100,100,100,36,21,0,100,43,0,
CCOC(Nc1c(SC)c(C#N)nn1-c1c(Cl)cc(C(F)(F)F)cc1Cl)C(Cl)(Cl)Cl (stereo not given),100,100,100,100,43,100,100,84,0,56,100,100,80,100,0,68,100,43,,0
COC(Nc1c(SC)c(C#N)nn1-c1c(Cl)cc(C(F)(F)F)cc1Cl)C(Cl)(Cl)Cl (stereo not given),100,100,100,100,76,100,100,100,43,100,100,100,70,100,89,86,100,94,0,25

# Reference: ChEMBL document CHEMBL3044673, “Design, synthesis and insecticidal activity of novel phenylpyrazoles containing a 2,2,2-trichloro-1-alkoxyethyl moiety” (2010)
